pKi: −log10 of the molar value.

The record followed here is ChEMBL document CHEMBL3352683, “Rational design of urea-based glutamate carboxypeptidase II (GCPII) inhibitors as versatile tools for specific drug targeting and delivery” (Bioorg Med Chem, 2014).

Sequence of Glutamate carboxypeptidase 2 (Q04609 whole entry, the tested form may be a part): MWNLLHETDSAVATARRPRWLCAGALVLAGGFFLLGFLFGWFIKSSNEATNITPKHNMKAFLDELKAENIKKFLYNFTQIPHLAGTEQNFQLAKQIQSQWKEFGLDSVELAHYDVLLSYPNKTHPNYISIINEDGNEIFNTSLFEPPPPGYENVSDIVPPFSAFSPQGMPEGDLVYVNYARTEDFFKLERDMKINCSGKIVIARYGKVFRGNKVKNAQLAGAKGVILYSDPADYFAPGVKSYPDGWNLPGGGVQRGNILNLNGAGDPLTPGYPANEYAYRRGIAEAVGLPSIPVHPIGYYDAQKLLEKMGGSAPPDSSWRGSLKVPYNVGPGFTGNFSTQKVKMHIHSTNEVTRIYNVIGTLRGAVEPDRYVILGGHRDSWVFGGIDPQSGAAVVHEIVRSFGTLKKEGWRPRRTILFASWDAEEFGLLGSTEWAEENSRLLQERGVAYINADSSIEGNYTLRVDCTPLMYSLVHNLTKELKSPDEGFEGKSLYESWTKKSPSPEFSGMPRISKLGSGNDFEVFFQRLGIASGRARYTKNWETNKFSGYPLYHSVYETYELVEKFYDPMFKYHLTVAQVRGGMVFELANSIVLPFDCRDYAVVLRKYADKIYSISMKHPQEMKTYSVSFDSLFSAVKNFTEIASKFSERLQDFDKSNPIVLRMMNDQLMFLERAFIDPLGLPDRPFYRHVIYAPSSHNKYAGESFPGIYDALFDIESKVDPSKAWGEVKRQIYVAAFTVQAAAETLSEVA

The test deals with Glutamate carboxypeptidase 2 (Homo sapiens, UniProt Q04609). Description: Inhibition of human recombinant N-terminal Avi-tagged glutamate carboxypeptidase 2 extracellular domain (44 to 750 amino acids) using pteroyl-di-L-glutamate substrate by HPLC method. Summed up:
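Avi-GCPII (0.2 ng) in 25 mM Bis-Tris propane, 150 mM NaCl, 0.001% octaethylene glycol monododecyl ether, pH 7.4, preincubated with inhibitor (ten concentrations) 5 min at 37 °C. Reaction started with pteroyl-di-L-glutamate (20 µl of 4 µM stock), run 20 min at 37 °C, stopped with 2-PMPA. Substrate and product separated by isocratic HPLC, detected at 281 nm; IC50 from full curves, Ki mean ± SD, duplicate or triplicate.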
On to `CC(=O)NCCOc1cc(I)ccc1C(=O)NCCCC[C@H](NC(=O)N[C@@H](CCC(=O)O)C(=O)O)C(=O)O`, for which the pKi (as a rule, the Ki on a negative log10 scale, so that one unit is a factor of ten) was 9.22.
For `CC(=O)NCCOc1ccccc1NC(=O)NCCCC[C@H](NC(=O)N[C@@H](CCC(=O)O)C(=O)O)C(=O)O`, the negative-log Ki (pKi) was 9.42.
The same measure for `CC(=O)NCCOc1cc(Br)ccc1C(=O)NCCCC[C@H](NC(=O)N[C@@H](CCC(=O)O)C(=O)O)C(=O)O`: 9.57.
For `NCCCC[C@H](NC(=O)N[C@@H](CCC(=O)O)C(=O)O)C(=O)O` the value was 7.35.
For `O=C(O)CC[C@H](NC(=O)N[C@@H](CCCCNC(=O)Nc1ccc(Br)cc1OCCNC(=O)CCOCCOCCOCCOCCOCCOCCOCCOCCOCCOCCOCCOCCNC(=O)CCCC[C@@H]1SC[C@@H]2NC(=O)N[C@@H]21)C(=O)O)C(=O)O` the value was 8.41; for `O=C(O)CC[C@H](NC(=O)N[C@@H](CCCCNC(=O)CCOCCOCCOCCOCCOCCOCCOCCOCCOCCOCCOCCOCCNC(=O)CCCC[C@@H]1SC[C@@H]2NC(=O)N[C@@H]21)C(=O)O)C(=O)O`, 7.98.
For `O=C(O)CC[C@H](NC(=O)N[C@@H](CCCCNC(=O)Cc1ccccc1OCCNC(=O)CCOCCOCCOCCOCCOCCOCCOCCOCCOCCOCCOCCOCCNC(=O)CCCC[C@H]1SC[C@H]2NC(=O)N[C@H]21)C(=O)O)C(=O)O`, the negative logarithm of the Ki (pKi) was 7.55.
The same measure for `CC(=O)NCCOc1ccccc1CC(=O)NCCCC[C@H](NC(=O)N[C@@H](CCC(=O)O)C(=O)O)C(=O)O`: 8.80; for `CC(=O)NCCOc1cc(F)ccc1C(=O)NCCCC[C@H](NC(=O)N[C@@H](CCC(=O)O)C(=O)O)C(=O)O`: 8.99; for `CC(=O)N(CCCC[C@H](NC(=O)N[C@@H](CCC(=O)O)C(=O)O)C(=O)O)Cc1ccc(Br)cc1`: 10.35.
For `O=C(O)CC[C@H](NC(=O)N[C@@H](CCCCNC(=O)CCOCCOCCOCCOCCOCCOCCOCCOCCNC(=O)CCCC[C@@H]1SC[C@@H]2NC(=O)N[C@@H]21)C(=O)O)C(=O)O` the value was 8.19; for `CC(=O)NCCOc1cc(Cl)ccc1C(=O)NCCCC[C@H](NC(=O)N[C@@H](CCC(=O)O)C(=O)O)C(=O)O`, 9.14.
The same measure for `O=C(O)CC[C@H](NC(=O)N[C@@H](CCCCN(Cc1ccccc1)C(=O)CCOCCOCCOCCOCCOCCOCCOCCOCCOCCOCCOCCOCCNC(=O)CCCC[C@@H]1SC[C@@H]2NC(=O)N[C@@H]21)C(=O)O)C(=O)O`: 8.47; for `CC(=O)NCCCC[C@H](NC(=O)N[C@@H](CCC(=O)O)C(=O)O)C(=O)O`: 9.76; for `O=C(O)CC[C@H](NC(=O)N[C@@H](CCCCNC(=O)Nc1ccccc1OCCNC(=O)CCOCCOCCOCCOCCOCCOCCOCCOCCOCCOCCOCCOCCNC(=O)CCCC[C@@H]1SC[C@@H]2NC(=O)N[C@@H]21)C(=O)O)C(=O)O`: 8.12.
For `CC(=O)NCCOc1cc(Br)ccc1NC(=O)NCCCC[C@H](NC(=O)N[C@@H](CCC(=O)O)C(=O)O)C(=O)O`, the pKi is 9.66.
The same measure for `CC(=O)N(CCCC[C@H](NC(=O)N[C@@H](CCC(=O)O)C(=O)O)C(=O)O)Cc1ccccc1`: 9.51.
Turning to `O=C(O)CC[C@H](NC(=O)N[C@@H](CCCCNC(=O)c1ccccc1OCCNC(=O)CCOCCOCCOCCOCCOCCOCCOCCOCCOCCOCCOCCOCCNC(=O)CCCC[C@@H]1SC[C@@H]2NC(=O)N[C@@H]21)C(=O)O)C(=O)O`, the pKi is 7.96.
For `CC(=O)NCCOc1ccccc1C(=O)NCCCC[C@H](NC(=O)N[C@@H](CCC(=O)O)C(=O)O)C(=O)O` the value was 9.22.
